For 43 molecules, inhibition and Ki results are on record in ChEMBL document CHEMBL3351730, “New N-aryl-N'-(3-(substituted)phenyl)-N'-methylguanidines as leads to potential PET radioligands for imaging the open NMDA receptor” (Bioorg Med Chem Lett, 2015).

The target in assay [1] is Glutamate NMDA receptor (Rattus norvegicus) (UniProt P35439+Q00959+Q00960+Q00961+Q62645+Q8VHN2+Q9R1M7). Put plainly: Displacement of [3H]TCP from rat brain NMDA receptor at 1 uM. In a few lines:
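Rat brain membrane suspensions; competition for the PCP site of the NMDA receptor with [3H]TCP as radioligand. Test ligand at 1.0 μM, read-out as percent inhibition of [3H]TCP binding. Values are the mean of two experiments.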

Another assay addresses Glutamate NMDA receptor. Put plainly: Displacement of [3H]TCP from rat brain NMDA receptor. In a few lines: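 Rat brain membrane suspensions, PCP site of NMDA receptor; [3H]TCP as radioligand. Ligands first screened at 1.0 μM for inhibition of [3H]TCP binding. Ki determined, also with [3H]TCP, usually when inhibition at 1.0 μM reached 80% or more. Values are the mean from two experiments.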

pKi: −log10 of the molar value.

Turning to `CN(C(=N)Nc1cccc2ccccc12)c1cccc(SC(F)(F)F)c1`, in assay [1], the inhibition came out at 80%. The same molecule showed a pKi on Glutamate NMDA receptor of 6.35. The corresponding values for `CSc1cccc(N(C)C(=N)Nc2cccc3cnccc23)c1` are 91.2% and 6.96. For `CSc1cccc(N(C)C(=N)Nc2ccc(Br)c3ccncc23)c1`, the inhibition in assay [1] was 14.4%. In the case of `CN(C(=N)Nc1cccc2ccccc12)c1cccc(Cc2ccccc2)c1`, in assay [1], the inhibition turned out to be 16.2%.

For `CSc1cccc(N(C)C(=N)Nc2cccc3c(Cl)nccc23)c1`, in assay [1], the inhibition stood at 91.7%. Also, at Glutamate NMDA receptor, the pKi is 6.27. For `CSc1cccc(N(C)C(=N)Nc2ccc(Br)cc2Br)c1`, the inhibition in assay [1] is 69.7%. As for `CN(C(=N)Nc1cccc2ccccc12)c1cccc(C#N)c1`, the inhibition in assay [1] came to 62.9%. Still for that read-out and setting: with `CN(C(=N)Nc1cccc2ccccc12)c1ccc(F)c(C#N)c1` the figure was 62.1%. Consider `CN(C(=N)Nc1cccc2ccccc12)c1cccc(OCc2ccccc2)c1`, for which the inhibition in assay [1] was -2.5%. For `CN(C(=N)Nc1cccc2ccccc12)c1cccc(Cl)c1`, the inhibition in assay [1] was determined as 69.2%.

In the case of `CSc1cccc(N(C)C(=N)Nc2ccc(Cl)c3ncccc23)c1`, the inhibition in assay [1] was 8.6%. For `CC(=O)c1cccc(N(C)C(=N)Nc2cccc3ccccc23)c1`, the inhibition in assay [1] came out at 82.3%. Moreover, the pKi at Glutamate NMDA receptor is 6.82. For the molecule `CN(C(=N)Nc1cccc2ccccc12)c1ccc2ccccc2c1`, the inhibition in assay [1] is 55%. As to `CN(C(=N)Nc1cccc2ccccc12)c1cccc(F)c1`, the inhibition in assay [1] was found to be 36.9%. For `CN(C(=N)Nc1cccc2ccccc12)c1ccc(F)c([N+](=O)[O-])c1`, in assay [1], the inhibition was found to be 0.7%. Same read-out and setting: with `COc1cc(F)cc(N(C)C(=N)Nc2cccc3ccccc23)c1` the figure was 32.9%; with `CN(C(=N)Nc1cccc2ccccc12)c1cc(Br)ccc1F`, 13.8%. For `CSc1cccc(N(C)C(=N)Nc2cncc3ccccc23)c1`, the inhibition in assay [1] was 80.7%. This molecule had a negative-log Ki (pKi) at Glutamate NMDA receptor of less than 6.00. `CN(C(=N)Nc1cccc2ccccc12)c1c(F)ccc(Cl)c1F`: the inhibition in assay [1] was 37.6%. As for `C=Cc1cccc(N(C)C(=N)Nc2cccc3ccccc23)c1`, in assay [1], the inhibition stood at 73.9%. Same read-out and setting: with `CN(C(=N)Nc1cccc2ccccc12)c1cccc(OC(F)F)c1` the figure was 66.4%; with `CSc1cccc(N(C)C(=N)Nc2cnccc2Br)c1`, 23.7%; with `CN(C(=N)Nc1cccc2ccccc12)c1cccc(OC(F)(F)F)c1`, 79.2%. On to `CSc1cccc(N(C)C(=N)Nc2cccc3ccccc23)c1`, for which, in assay [1], the inhibition was found to be 93.1%. Also, the pKi at Glutamate NMDA receptor was 7.40.

As to `CSc1cccc(N(C)C(=N)Nc2ccc3ccccc3c2)c1`, the inhibition in assay [1] worked out at 3.4%. For `CN(C(=N)Nc1cccc2ccccc12)c1cccc(Oc2ccccc2)c1`, the inhibition in assay [1] was 30%. On to `C=CSc1cccc(N(C)C(=N)Nc2cccc3ccccc23)c1`, for which the inhibition in assay [1] worked out at 88.4%. Consider `CN(C)c1cccc(N(C)C(=N)Nc2cccc3ccccc23)c1`, for which the inhibition in assay [1] is 94.6%. This molecule also showed a pKi on Glutamate NMDA receptor of 7.44. Regarding `CN(C(=N)Nc1cccc2ccccc12)c1cc(F)cc(Cl)c1`, in assay [1], the inhibition was found to be 86.8%. At Glutamate NMDA receptor, this molecule had a pKi of 7.11. Turning to `CN(C(=N)Nc1cccc2ccccc12)c1cccc(SCCF)c1`, the inhibition in assay [1] amounted to 76.7%. Take `CN(C(=N)Nc1cccc2ccccc12)c1cccc(I)c1`: the inhibition in assay [1] turned out to be 106%. Also, the pKi at Glutamate NMDA receptor was 7.50. On to `CN(C(=N)Nc1cccc2ccccc12)c1cccc(C(F)(F)F)c1`, for which the inhibition in assay [1] amounted to 107%. The molecule further had a negative logarithm of the Ki (pKi) on Glutamate NMDA receptor of 7.74. Turning to `CN(C(=N)Nc1cccc2ccccc12)c1cccc(Cl)c1F`, the inhibition in assay [1] turned out to be 84%. Still for that read-out and setting: with `CSc1cccc(N(C)C(=N)Nc2cccc3ccncc23)c1` the figure was 73.8%; with `CN(C(=N)Nc1cccc2ccccc12)c1ccc(F)c(Br)c1`, 56.5%; with `CSc1cccc(N(C)C(=N)Nc2cccc3cccnc23)c1`, 72.2%. Still for that read-out and setting: with `CSc1cccc(N(C)C(=N)Nc2nccc3ccccc23)c1` the figure was 25.3%; with `CN(C(=N)Nc1cccc2ccccc12)c1cccc(CO)c1`, 20%; with `C#Cc1cccc(N(C)C(=N)Nc2cccc3ccccc23)c1`, 74.3%.

Take `CN(C(=N)Nc1cccc2ccccc12)c1cccc(O)c1`: in assay [1], the inhibition turned out to be 11.9%. With `CN(C(=N)Nc1cccc2ccccc12)c1cccc(Br)c1`, the inhibition in assay [1] amounted to 104%. This molecule had a pKi at Glutamate NMDA receptor of 7.27. In the case of `Cc1cc(N(C)C(=N)Nc2cccc3ccccc23)ccc1F`, the inhibition in assay [1] was 46.5%. As for `CN(C(=N)Nc1cccc2ccccc12)c1ccc(F)c(Cl)c1`, in assay [1], the inhibition stood at 65.8%.
